Data set [1] addresses Myotonin-protein kinase (Homo sapiens) (UniProt Q09013). Description: Binding affinity to wild-type human partial length DMPK (V47 to V415 residues) expressed in bacterial expression system assessed as remaining unbound target protein level at 1000 nM by Kinomescan method relative to control.
In data set [2] the target is Serine/threonine-protein kinase 16 (Homo sapiens) (UniProt O75716). Description: Binding affinity to wild-type human partial length STK16 (G11 to I305 residues) expressed in bacterial expression system assessed as remaining unbound target protein level at 1000 nM by Kinomescan method relative to control.
The target in data set [3] is Serine/threonine-protein kinase ULK3 (Homo sapiens) (UniProt Q6PHR2). The experiment in a line: Binding affinity to wild-type human partial length ULK3 (M1 to Q290 residues) expressed in mammalian expression system assessed as remaining unbound target protein level at 1000 nM by Kinomescan method relative to control.
Data set [4] is described as follows: Clearance in Sprague-Dawley rat at 3 mg/kg, iv by LC-MS/MS analysis. The note with it: in vivo. The class given is ADME, organism-based.
The target of data set [5] is Cyclin-dependent kinase 9 (Homo sapiens, UniProt P50750). The experiment in a line: Inhibition of CDK9 in human HL60 cells assessed as decrease in phosphorylation at Thr 186 residues up to 3 uM after 2 hrs by immunoblotting analysis. The format is cell-based.
Data set [6] can be described thus: Apparent volume of distribution in beagle dog at 2 mg/kg, iv by LC-MS/MS analysis. The class given is ADME, organism-based, Canis lupus familiaris. The note with it: in vivo, read-out: Vz. Summed up:
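Non-compartmental PK. Male SD rats 190-210 g, mice and beagle dogs acclimatized one week, fasted 12 h with water, split into iv and po groups (mice 48, rats 6, dogs 6). iv 3/3/2 mg/kg (mice/rats/dogs); po 10/20/10 mg/kg; vehicle DMSO in 5% glucose water. Blood at 2 or 5 to 720 min; plasma protein-precipitated with methanol, caffeine internal standard, LC-MS/MS.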

The test system of data set [7] is Receptor-type tyrosine-protein kinase FLT3 (Homo sapiens), P36888 [D835V]. The experiment in a line: Binding affinity to human partial length FLT3 D835V mutant (V592 to Y969 residues) expressed in bacterial expression system assessed as remaining unbound target protein level at 1000 nM by Kinomescan method relative to control. Summed up: (§1)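 KINOMEscan competition-binding profiling across the panel of 468 kinases and mutants, with inhibitor tested at 1 μM. Binding is expressed as percent of control, with DMSO as the reference control.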

For data set [8], the target named is Dual specificity mitogen-activated protein kinase kinase 6 (Homo sapiens) (UniProt P52564). The experiment in a line: Binding affinity to wild-type human partial length MEK6 (K36 to D334 residues) expressed in bacterial expression system assessed as remaining unbound target protein level at 1000 nM by Kinomescan method relative to control. Summed up: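 KINOMEscan binding panel of 468 kinases/mutants. Inhibitor was tested at a single concentration of 1 μM. Binding is reported as percent of control, defined relative to a DMSO control.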

For data set [9], the target named is Casein kinase I isoform gamma-2 (Homo sapiens) (UniProt P78368). The experiment in a line: Binding affinity to wild-type human full length CSNK1G2 (M1 to K415 residues) expressed in bacterial expression system assessed as remaining unbound target protein level at 1000 nM by Kinomescan method relative to control. Summed up: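 KINOMEscan competitive binding profile at 1 μM inhibitor. Remaining target binding reported as percent of DMSO control.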

The target of data set [10] is Phosphatidylinositol 4-phosphate 3-kinase C2 domain-containing subunit beta (Homo sapiens) (UniProt O00750). Description: Binding affinity to wild-type human partial length PIK3C2B (M1 to L1634 residues) expressed in mammalian expression system assessed as remaining unbound target protein level at 1000 nM by Kinomescan method relative to control.
Data set [11] addresses Receptor-interacting serine/threonine-protein kinase 2 (Homo sapiens) (UniProt O43353). Description: Binding affinity to wild-type human partial length RIPK2 (M1 to K310 residues) expressed in bacterial expression system assessed as remaining unbound target protein level at 1000 nM by Kinomescan method relative to control.
Data set [12] has as its target Dual specificity protein kinase CLK3 (Homo sapiens) (UniProt P49761). The experiment in a line: Binding affinity to wild-type human full length CLK3 (M1 to R490 residues) expressed in bacterial expression system assessed as remaining unbound target protein level at 1000 nM by Kinomescan method relative to control. Summed up: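 Single-point competition binding screen across a panel of 468 kinases and mutants, with the inhibitor at 1 μM. Binding is read out as percent of a DMSO control, and targets below 1 percent control were classed as strong binders.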

For data set [13], the target named is Homeodomain-interacting protein kinase 1 (Homo sapiens) (UniProt Q86Z02). Description: Binding affinity to wild-type human partial length HIPK1 (M146 to I555 residues) expressed in mammalian expression system assessed as remaining unbound target protein level at 1000 nM by Kinomescan method relative to control.
The test system of another data set is SK-N-BE(2)-M17. The experiment in a line: Antiproliferative activity against human BE(2)-M17 cells after 72 hrs by Celltiter-Glo assay. The class given is functional. The settings on record: SK-N-BE(2)-M17, 72 h. In outline:
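Cells seeded at 3000/well in 96-well plates, exposed to serially diluted compound for 72 h at 37 °C, 5% CO2. Viability read by CellTiter-Glo luminescence and normalized to DMSO control. GI50 derived from curve fit, mean of three independent measurements. Culture media: DMEM/10% FBS for adherent lines; IMDM for MV4-11 and MEC-1/2; RPMI 1640 for suspension lines and CHL.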

The target of data set [14] is Tyrosine-protein kinase Fyn (Homo sapiens) (UniProt P06241). The experiment in a line: Binding affinity to wild-type human partial length FYN (T243 to L534 residues) expressed in bacterial expression system assessed as remaining unbound target protein level at 1000 nM by Kinomescan method relative to control.
For data set [15], the target named is Mitogen-activated protein kinase kinase kinase 13 (Homo sapiens) (UniProt O43283). The experiment in a line: Binding affinity to wild-type human full length LZK (M1 to W966 residues) expressed in mammalian expression system assessed as remaining unbound target protein level at 1000 nM by Kinomescan method relative to control. In outline:
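KINOMEscan competition binding profile across a panel of 468 kinases and mutants, with the inhibitor tested at a single concentration of 1 μM. Binding is reported as percent of control, meaning signal relative to a DMSO control.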

Data set [16] has as its target Serine/threonine-protein kinase WNK3 (Homo sapiens) (UniProt Q9BYP7). The experiment in a line: Binding affinity to wild-type human partial length WNK3 (M1 to D434 residues) expressed in mammalian expression system assessed as remaining unbound target protein level at 1000 nM by Kinomescan method relative to control.
Data set [17] has as its target Serine/threonine-protein kinase 24 (Homo sapiens) (UniProt Q9Y6E0). The experiment in a line: Binding affinity to wild-type human partial length MST3 (A30 to S311 residues) expressed in bacterial expression system assessed as remaining unbound target protein level at 1000 nM by Kinomescan method relative to control.
Data set [18] has as its system Receptor-type tyrosine-protein kinase FLT3 (Homo sapiens), P36888 [UNDEFINED MUTATION]. The experiment in a line: Binding affinity to human partial length FLT3 ITD/F691L double mutant expressed in bacterial expression system assessed as remaining unbound target protein level at 1000 nM by Kinomescan method relative to control. In outline:
as §1

Calls of active or inactive are those of the source. No cut-off for these calls is given here.

Myotonin-protein kinase (Homo sapiens), sequence (Q09013 whole entry, the tested form may be a part): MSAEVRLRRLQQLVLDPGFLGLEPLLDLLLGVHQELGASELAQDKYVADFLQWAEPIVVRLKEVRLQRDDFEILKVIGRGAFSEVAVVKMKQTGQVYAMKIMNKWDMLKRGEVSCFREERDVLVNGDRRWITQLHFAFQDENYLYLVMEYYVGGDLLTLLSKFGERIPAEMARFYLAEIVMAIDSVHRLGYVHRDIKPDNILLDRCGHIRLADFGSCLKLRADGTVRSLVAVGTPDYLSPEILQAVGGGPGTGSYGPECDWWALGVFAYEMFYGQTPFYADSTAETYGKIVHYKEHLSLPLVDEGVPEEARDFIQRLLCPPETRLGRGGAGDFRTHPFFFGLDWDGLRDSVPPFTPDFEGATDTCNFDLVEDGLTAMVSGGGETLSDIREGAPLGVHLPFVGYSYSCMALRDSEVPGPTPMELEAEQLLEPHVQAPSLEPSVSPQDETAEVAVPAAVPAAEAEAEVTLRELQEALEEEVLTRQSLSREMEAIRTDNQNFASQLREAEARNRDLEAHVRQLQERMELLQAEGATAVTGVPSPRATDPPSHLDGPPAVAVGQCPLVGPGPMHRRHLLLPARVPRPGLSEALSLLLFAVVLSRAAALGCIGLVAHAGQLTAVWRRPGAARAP
Serine/threonine-protein kinase ULK3 (Homo sapiens), sequence (Q6PHR2 whole entry, the tested form may be a part): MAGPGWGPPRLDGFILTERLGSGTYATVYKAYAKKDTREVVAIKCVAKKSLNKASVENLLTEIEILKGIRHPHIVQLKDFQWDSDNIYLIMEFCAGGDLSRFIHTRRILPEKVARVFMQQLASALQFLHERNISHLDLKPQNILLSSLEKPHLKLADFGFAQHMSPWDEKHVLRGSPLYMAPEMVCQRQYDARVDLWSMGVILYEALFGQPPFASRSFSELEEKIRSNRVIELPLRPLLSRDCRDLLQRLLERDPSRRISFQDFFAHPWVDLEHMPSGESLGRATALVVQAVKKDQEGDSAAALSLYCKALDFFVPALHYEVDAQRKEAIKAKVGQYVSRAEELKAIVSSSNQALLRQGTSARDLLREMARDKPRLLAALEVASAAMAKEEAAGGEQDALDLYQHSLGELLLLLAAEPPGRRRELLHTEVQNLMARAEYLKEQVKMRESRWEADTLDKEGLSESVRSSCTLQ
Mitogen-activated protein kinase kinase kinase 13 (Homo sapiens), sequence (O43283 whole entry, the tested form may be a part): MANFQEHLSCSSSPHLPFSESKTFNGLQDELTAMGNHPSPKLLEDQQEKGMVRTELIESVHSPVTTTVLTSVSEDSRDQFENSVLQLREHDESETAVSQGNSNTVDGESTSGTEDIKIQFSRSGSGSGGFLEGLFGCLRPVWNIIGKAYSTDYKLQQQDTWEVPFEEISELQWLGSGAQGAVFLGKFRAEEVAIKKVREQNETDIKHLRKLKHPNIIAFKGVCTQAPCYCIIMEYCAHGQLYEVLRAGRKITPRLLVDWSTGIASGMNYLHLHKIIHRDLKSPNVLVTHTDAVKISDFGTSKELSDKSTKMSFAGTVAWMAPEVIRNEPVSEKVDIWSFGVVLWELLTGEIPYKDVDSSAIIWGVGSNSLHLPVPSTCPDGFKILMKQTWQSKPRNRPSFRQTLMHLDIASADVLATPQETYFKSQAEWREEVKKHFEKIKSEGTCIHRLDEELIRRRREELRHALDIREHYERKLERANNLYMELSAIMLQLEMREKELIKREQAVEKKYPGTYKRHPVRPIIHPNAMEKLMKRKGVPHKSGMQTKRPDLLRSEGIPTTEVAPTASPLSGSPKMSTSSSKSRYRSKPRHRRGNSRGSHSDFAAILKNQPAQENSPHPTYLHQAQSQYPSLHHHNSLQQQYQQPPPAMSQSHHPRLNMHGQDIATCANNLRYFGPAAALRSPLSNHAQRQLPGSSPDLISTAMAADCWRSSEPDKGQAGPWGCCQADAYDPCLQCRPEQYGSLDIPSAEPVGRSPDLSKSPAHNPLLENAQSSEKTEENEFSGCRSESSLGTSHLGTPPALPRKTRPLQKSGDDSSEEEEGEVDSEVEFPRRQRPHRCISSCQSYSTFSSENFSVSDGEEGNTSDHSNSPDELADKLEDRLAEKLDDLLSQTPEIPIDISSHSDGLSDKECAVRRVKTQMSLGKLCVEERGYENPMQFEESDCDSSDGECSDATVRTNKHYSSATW
Serine/threonine-protein kinase 24 (Homo sapiens), sequence (Q9Y6E0 whole entry, looked up, the tested form may be a part): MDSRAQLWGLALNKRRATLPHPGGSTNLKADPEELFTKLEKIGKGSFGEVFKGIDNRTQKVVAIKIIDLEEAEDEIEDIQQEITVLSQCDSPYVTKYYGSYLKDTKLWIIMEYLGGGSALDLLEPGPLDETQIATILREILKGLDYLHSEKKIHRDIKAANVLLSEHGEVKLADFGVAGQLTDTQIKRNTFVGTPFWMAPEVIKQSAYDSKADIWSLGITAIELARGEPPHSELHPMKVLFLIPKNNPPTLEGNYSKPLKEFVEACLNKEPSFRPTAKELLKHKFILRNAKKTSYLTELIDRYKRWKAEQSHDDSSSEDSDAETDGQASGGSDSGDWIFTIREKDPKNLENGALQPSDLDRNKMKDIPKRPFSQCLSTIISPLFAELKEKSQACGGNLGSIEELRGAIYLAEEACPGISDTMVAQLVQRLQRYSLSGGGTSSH
Homeodomain-interacting protein kinase 1 (Homo sapiens), sequence (Q86Z02 whole entry, looked up, the tested form may be a part): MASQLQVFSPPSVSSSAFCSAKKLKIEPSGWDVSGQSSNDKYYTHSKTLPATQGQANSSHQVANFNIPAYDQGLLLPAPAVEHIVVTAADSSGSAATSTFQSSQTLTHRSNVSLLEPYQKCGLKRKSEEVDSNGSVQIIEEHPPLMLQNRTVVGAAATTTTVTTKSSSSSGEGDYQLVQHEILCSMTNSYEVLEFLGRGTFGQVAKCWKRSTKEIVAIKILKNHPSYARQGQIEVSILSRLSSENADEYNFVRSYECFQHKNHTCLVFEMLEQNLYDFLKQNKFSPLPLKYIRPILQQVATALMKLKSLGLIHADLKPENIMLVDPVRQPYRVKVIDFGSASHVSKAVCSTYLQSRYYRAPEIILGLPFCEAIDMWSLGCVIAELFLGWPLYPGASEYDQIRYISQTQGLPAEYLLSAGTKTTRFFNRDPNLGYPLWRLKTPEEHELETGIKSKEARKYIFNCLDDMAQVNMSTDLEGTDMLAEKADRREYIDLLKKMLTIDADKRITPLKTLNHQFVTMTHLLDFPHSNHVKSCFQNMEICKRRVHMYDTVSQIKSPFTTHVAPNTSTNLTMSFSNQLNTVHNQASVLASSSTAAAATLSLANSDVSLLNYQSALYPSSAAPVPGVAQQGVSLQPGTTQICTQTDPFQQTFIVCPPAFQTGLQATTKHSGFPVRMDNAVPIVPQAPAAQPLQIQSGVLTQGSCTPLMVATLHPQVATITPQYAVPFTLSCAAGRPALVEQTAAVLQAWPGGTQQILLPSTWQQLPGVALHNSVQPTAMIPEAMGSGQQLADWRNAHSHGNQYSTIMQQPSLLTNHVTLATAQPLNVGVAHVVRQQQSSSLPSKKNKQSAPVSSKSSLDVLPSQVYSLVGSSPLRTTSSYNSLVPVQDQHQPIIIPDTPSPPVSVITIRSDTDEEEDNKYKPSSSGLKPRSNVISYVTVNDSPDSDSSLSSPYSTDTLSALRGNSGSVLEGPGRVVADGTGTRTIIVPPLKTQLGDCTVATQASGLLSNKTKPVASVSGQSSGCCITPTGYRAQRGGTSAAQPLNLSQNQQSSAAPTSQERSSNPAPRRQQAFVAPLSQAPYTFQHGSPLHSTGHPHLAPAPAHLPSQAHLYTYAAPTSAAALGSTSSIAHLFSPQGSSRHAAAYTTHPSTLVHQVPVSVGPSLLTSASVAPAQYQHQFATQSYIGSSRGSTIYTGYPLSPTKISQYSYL
Serine/threonine-protein kinase 16 (Homo sapiens), sequence (O75716 whole entry, the tested form may be a part): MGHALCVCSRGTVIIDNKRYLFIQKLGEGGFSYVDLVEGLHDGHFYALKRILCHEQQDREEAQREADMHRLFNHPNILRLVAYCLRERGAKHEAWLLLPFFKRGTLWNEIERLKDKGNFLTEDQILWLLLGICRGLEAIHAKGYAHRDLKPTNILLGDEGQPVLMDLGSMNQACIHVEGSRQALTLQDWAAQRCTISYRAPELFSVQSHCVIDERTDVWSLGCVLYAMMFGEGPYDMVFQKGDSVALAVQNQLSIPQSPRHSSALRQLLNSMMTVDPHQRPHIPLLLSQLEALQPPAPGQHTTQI
Casein kinase I isoform gamma-2 (Homo sapiens), sequence (P78368 whole entry, looked up, the tested form may be a part, canonical isoform): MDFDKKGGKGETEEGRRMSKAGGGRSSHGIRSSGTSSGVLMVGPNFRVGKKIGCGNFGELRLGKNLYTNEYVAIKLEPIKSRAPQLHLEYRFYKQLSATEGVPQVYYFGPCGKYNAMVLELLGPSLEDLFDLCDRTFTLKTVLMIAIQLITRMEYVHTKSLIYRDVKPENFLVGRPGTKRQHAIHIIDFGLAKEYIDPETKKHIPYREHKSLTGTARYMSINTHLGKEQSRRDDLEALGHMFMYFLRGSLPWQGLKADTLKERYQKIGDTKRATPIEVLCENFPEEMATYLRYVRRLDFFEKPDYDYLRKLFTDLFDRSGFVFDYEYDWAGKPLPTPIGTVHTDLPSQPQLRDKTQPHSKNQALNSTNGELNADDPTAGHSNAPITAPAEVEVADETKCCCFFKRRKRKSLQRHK
Dual specificity protein kinase CLK3 (Homo sapiens), sequence (P49761 whole entry, looked up, the tested form may be a part): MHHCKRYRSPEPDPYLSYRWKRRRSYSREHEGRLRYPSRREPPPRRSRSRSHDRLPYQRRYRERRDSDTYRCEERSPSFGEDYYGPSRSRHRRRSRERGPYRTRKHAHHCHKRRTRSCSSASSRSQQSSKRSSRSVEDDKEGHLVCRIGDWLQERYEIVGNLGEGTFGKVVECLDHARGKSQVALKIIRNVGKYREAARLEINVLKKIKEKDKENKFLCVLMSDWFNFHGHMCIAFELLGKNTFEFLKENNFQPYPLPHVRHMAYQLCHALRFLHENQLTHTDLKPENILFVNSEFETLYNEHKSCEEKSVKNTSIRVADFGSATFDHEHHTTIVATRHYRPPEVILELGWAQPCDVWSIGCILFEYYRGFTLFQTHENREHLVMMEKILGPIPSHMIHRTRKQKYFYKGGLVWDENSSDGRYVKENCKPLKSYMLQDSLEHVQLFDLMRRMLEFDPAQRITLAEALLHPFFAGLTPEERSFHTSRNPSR

As to `COCCN[C@H]1CC[C@H](Nc2cc(-c3csc(NCC4(C#N)CCOCC4)n3)c(Cl)cn2)CC1`, the Activity in data set [1] was 100%; in data set [2], 76%; in data set [3], 100%; in data set [7] it was 88%; in data set [8], 68%; in [9] it was 73%. Further, the Activity in [10] was found to be 100%; in data set [11], 96%; in data set [12], 92%; in data set [13] it was 60%; in [14], 83%; in data set [15], 99%. Further, the Activity stood at 97% in data set [16], 90% in data set [17] and 75% in data set [18]. In addition, the clearance (in general, a measure of how efficiently the substance is removed, as volume per time) in data set [4] is 75.8 mL/min/kg. For the same compound, in data set [5], the inhibition entry is “inactive”. Besides, the Vd in data set [6] turned out to be 12.8 L/kg. For the same compound, in the data set on SK-N-BE(2)-M17, it took 34 nM to inhibit growth by half (GI50).

The values are drawn from ChEMBL document CHEMBL4261600 (Eur J Med Chem, 2018).
